Laboratory results published in ChEMBL document CHEMBL4765243, “Discovery of Novel Bromophenol-Thiosemicarbazone Hybrids as Potent Selective Inhibitors of Poly(ADP-ribose) Polymerase-1 (PARP-1) for Use in Cancer” (J Med Chem, 2019).

How the values were obtained:
SK-OV-3 [1] = experiment: Antiproliferative activity against human SK-OV-3 cells assessed as cell growth inhibition incubated for 48 hrs by MTT assay; format: functional, cell-based; conditions: SK-OV-3, 48 h
Outline: (§1)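 Cells seeded in 96-well plates and exposed to compounds for 48 h; viability read by MTT. Each experiment repeated three times. SK-OV-3 grown in McCOY's 5A, Bel-7402 and HL-7702 in RPMI-1640, HepG2 in DMEM, Caco-2 in MEM.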

Bel-7402 [2] = experiment: Antiproliferative activity against human Bel-7402 cells assessed as cell growth inhibition incubated for 48 hrs by MTT assay; format: functional, cell-based; conditions: Bel-7402, 48 h; outline: as §1
HepG2 [3] = experiment: Antiproliferative activity against human HepG2 cells assessed as cell growth inhibition incubated for 48 hrs by MTT assay; format: functional, cell-based; conditions: HepG2, 48 h; outline: as §1
Caco-2 [4] = experiment: Antiproliferative activity against human Caco-2 cells assessed as cell growth inhibition incubated for 48 hrs by MTT assay; format: functional, cell-based; conditions: Caco-2, 48 h; outline: as §1
L02 = experiment: Cytotoxicity against human HL7702 cells assessed as cell growth inhibition incubated for 48 hrs by MTT assay; format: cell-based; conditions: L02, 48 h; outline: as §1
[5] = Toxicity in Balb/c nude mouse xenografted with human SKOV3 cells assessed as change in body weight at 25 mg/kg, po for 21 days and measured every third day; format: organism-based; conditions: in vivo, 504 h, time 21 day
Outline: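 Female BALB/c nu/nu mice, 6-8 weeks old, kept under SPF conditions. Each received 5×10^6 SK-OV-3 cells s.c. At 80–120 mm3 tumour volume, mice were split into four groups (n=6). […] Caliper measurement every three days; volume = X × (Y2/2).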

SK-OV-3 [6] = experiment: Antiproliferative activity against human SK-OV-3 cells assessed as cell growth inhibition at 20 uM incubated for 48 hrs by MTT assay relative to control; format: functional
Bel-7402 [7] = experiment: Antiproliferative activity against human Bel-7402 cells assessed as cell growth inhibition at 20 uM incubated for 48 hrs by MTT assay relative to control; format: functional
HepG2 [8] = experiment: Antiproliferative activity against human HepG2 cells assessed as cell growth inhibition at 20 uM incubated for 48 hrs by MTT assay relative to control; format: functional
Caco-2 [9] = experiment: Antiproliferative activity against human Caco-2 cells assessed as cell growth inhibition at 20 uM incubated for 48 hrs by MTT assay relative to control; format: functional
[10] = Cytotoxicity against human HL7702 cells assessed as cell growth inhibition at 20 uM incubated for 48 hrs by MTT assay relative to control; format: cell-based; conditions: HL7702 (L02) cells
[11] = molecular target: T1, Poly [ADP-ribose] polymerase 1 (Homo sapiens, UniProt P09874); experiment: Inhibition of human recombinant GST-tagged PARP-1 expressed in Escherichia coli assessed as reduction in NAD+-dependent ADP ribosylation incubated for 30 mins in presence and NAD by resazurin dye based fluorescence analysis
[12] = molecular target: Poly [ADP-ribose] polymerase 2 (Homo sapiens, UniProt Q9UGN5); experiment: Inhibition of human recombinant N-terminal GST-tagged PARP-2 expressed in Baculovirus infected Sf9 cells assessed as reduction in NAD+-dependent ADP ribosylation using histone mixture (H2A and H2B) as substrate in presence of activated DNA incubated for 30 mins by chemiluminescence assay
[13] = Selectivity index, ratio of IC50 for inhibition of human recombinant N-terminal GST-tagged PARP-2 to IC50 for inhibition of human recombinant GST-tagged PARP-1
[14] = molecular target: T1, Poly [ADP-ribose] polymerase 1; conditions: dose 100.0 nM, time 30.0 min

T1 sequence (P09874 whole entry): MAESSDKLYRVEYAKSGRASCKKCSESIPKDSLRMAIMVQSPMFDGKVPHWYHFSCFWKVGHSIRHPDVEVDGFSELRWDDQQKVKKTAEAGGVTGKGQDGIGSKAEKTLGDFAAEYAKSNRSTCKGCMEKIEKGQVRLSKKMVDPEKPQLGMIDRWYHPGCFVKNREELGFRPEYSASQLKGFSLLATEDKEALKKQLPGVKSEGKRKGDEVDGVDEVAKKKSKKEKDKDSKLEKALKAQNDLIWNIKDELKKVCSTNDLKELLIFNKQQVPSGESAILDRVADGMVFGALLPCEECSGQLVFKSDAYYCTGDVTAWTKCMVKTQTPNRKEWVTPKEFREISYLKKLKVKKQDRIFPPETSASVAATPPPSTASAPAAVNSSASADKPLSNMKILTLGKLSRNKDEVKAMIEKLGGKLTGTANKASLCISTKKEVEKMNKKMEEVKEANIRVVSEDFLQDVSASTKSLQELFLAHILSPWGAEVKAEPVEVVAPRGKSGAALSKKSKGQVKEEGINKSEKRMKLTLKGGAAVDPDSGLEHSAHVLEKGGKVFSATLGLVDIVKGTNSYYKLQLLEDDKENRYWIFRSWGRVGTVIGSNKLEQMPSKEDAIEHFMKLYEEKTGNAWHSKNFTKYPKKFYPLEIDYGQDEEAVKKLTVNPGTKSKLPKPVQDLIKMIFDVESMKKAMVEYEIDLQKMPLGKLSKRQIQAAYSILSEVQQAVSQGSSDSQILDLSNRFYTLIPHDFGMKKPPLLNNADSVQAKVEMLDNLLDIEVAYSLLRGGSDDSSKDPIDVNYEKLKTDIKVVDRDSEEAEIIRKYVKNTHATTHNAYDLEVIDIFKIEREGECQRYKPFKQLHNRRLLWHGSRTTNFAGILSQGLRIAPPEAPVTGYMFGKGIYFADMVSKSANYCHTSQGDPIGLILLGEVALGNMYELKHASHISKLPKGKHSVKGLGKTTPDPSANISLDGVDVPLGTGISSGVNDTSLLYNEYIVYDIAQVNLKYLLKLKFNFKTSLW
Sequence of Poly [ADP-ribose] polymerase 2 (Q9UGN5 whole entry): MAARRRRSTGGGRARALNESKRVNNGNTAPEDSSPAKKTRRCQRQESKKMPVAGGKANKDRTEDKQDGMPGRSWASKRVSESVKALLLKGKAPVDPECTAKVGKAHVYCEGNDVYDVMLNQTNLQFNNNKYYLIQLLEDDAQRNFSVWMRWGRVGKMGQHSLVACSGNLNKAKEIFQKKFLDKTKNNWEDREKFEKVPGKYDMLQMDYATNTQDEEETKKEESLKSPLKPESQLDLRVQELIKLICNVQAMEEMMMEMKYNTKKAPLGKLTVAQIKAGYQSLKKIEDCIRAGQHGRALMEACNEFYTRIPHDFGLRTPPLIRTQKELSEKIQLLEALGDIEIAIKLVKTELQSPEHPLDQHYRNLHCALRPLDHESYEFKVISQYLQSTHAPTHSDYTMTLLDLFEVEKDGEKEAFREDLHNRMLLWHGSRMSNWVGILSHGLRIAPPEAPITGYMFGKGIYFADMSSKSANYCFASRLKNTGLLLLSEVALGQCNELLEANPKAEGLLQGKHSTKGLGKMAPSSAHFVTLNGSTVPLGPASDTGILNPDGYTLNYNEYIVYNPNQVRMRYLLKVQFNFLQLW

Row | IC50 (SK-OV-3 [1]) | IC50 (Bel-7402 [2]) | IC50 (HepG2 [3]) | IC50 (Caco-2 [4]) | IC50 [11] | IC50 [12] | Ratio IC50 [13] | inhibition [14] | Structure (SMILES) | IC50 (L02) | Activity [5] | inhibition at 20 µM (SK-OV-3 [6]) | inhibition at 20 µM (Bel-7402 [7]) | inhibition at 20 µM (HepG2 [8]) | inhibition at 20 µM (Caco-2 [9]) | inhibition at 48 h, 20 µM [10]
1 | 3.15 µM | 35.5 µM | 42.4 µM | 65.5 µM |  |  |  |  | O=C(c1cc(Cc2n[nH]c(=O)c3ccccc23)ccc1F)N1CCN(C(=O)C2CC2)CC1 [OLAPARIB] | 25.8 µM | Non-Toxic |  |  |  |  | 
2 | 15.6 µM | 6.89 µM | 10.5 µM | 11.3 µM | 0.0583 µM | > 1 µM | > 17.2 | 72.2% | CCOC(=O)c1ccc(NC(=S)N/N=C/c2cc(OC)c(OC)c(Br)c2Br)cc1 | 9.96 µM |  | 70% | 71.9% | 73% | 76.5% | 97.7%
3 | 18.2 µM | 24 µM | 26.3 µM | 15.9 µM | 0.186 µM | > 1 µM | > 5.37 | 51.5% | COc1cc(/C=N/NC(=S)NCCCN2CCOCC2)c(Br)c(Br)c1OC | 28.9 µM |  | 71.5% | 89.7% | 40.2% | 45.9% | 51%
